≈ marks a conversion by molar mass, not a printed value.
How the values were obtained:
[1] = biological target: T1, Sterol 14-alpha demethylase cyp51A (Neosartorya fumigata (strain ATCC MYA-4609 / Af293 / CBS 101355 / FGSCA1100) (Aspergillus fumigatus), UniProt Q4WNT5); assay: Binding affinity to Aspergillus fumigatus AF293 sterol 14-alpha demethylase isoenzyme A expressed in Escherichia coli
T1 sequence (Q4WNT5 whole entry): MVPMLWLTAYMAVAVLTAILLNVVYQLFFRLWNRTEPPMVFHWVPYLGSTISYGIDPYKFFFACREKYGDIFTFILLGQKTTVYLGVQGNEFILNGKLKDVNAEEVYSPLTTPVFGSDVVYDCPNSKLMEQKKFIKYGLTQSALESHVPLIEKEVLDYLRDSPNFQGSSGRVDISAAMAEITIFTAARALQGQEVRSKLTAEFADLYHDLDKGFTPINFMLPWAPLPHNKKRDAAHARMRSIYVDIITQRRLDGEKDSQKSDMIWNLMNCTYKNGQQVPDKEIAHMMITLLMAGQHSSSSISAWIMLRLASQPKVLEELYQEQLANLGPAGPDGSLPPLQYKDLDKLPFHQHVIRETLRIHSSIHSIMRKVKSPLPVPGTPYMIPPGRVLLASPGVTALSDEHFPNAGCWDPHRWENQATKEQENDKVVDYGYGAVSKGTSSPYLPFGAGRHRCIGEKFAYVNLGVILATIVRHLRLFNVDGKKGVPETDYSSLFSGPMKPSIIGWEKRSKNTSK
Summary of the method: (§1)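 His-tagged CYP51 (Af293 sequence, codon-optimised, E. coli-expressed), cholate-solubilised and Ni-NTA purified, at 1 μM in 0.1 M Tris-HCl pH 8.1 with 25% glycerol. Azole (0.05 mg/ml DMSO stock) titrated in split 4.5 mm cuvettes, with DMSO added to the reference. Difference spectra were read at 500–350 nm. Peak-to-trough change was plotted against concentration. Kd came from Morrison (tight binding), Michaelis-Menten or Hill fits.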

[2] = biological target: T2, 14-alpha sterol demethylase (Neosartorya fumigata (Aspergillus fumigatus), UniProt Q96W81); assay: Binding affinity to Aspergillus fumigatus AF293 sterol 14-alpha demethylase isoenzyme B expressed in Escherichia coli assessed as tight binding affinity constant; summary of the method: as §1
T2 sequence (Q96W81 whole entry): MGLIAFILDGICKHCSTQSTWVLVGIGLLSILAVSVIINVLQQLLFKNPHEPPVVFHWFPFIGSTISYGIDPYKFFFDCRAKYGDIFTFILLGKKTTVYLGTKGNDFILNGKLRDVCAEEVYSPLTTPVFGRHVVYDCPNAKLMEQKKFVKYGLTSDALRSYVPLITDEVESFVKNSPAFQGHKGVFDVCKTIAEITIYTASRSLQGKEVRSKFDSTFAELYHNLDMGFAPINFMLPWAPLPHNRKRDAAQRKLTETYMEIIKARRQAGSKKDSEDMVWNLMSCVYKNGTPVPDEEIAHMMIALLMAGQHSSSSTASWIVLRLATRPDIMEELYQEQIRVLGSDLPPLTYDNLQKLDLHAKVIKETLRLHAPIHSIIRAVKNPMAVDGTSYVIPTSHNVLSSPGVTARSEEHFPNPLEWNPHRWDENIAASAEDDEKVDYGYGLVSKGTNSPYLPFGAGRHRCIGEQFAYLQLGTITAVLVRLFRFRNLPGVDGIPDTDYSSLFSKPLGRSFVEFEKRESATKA

Aspergillus fumigatus [3] = assay: Antimicrobial activity against sterol 14-alpha demethylase isoenzyme A-deficient Aspergillus fumigatus CEA10; assay type: functional
Aspergillus fumigatus [4] = assay: Antimicrobial activity against sterol 14-alpha demethylase isoenzyme B-deficient Aspergillus fumigatus CEA10; assay type: functional
[5] = Binding affinity to Mycobacterium smegmatis CYP51; parameters: species or system Mycolicibacterium smegmatis
[6] = biological target: Lanosterol 14-alpha demethylase (Candida albicans (strain SC5314 / ATCC MYA-2876) (Yeast), UniProt P10613); assay: Binding affinity to Candida albicans CYP51
Aspergillus fumigatus [7] = assay: Antimicrobial activity against Aspergillus fumigatus CEA10; assay type: functional
Aspergillus fumigatus [8] = assay: Antimicrobial activity against Aspergillus fumigatus AF293; assay type: functional
[9] = biological target: T2, 14-alpha sterol demethylase; assay: Binding affinity to Aspergillus fumigatus AF293 sterol 14-alpha demethylase isoenzyme B expressed in Escherichia coli; summary of the method: as §1
Aspergillus fumigatus [10] = assay: Antimicrobial activity against Aspergillus fumigatus CM237; assay type: functional
Aspergillus fumigatus [11] = assay: Antimicrobial activity against sterol 14-alpha demethylase isoenzyme A-deficient Aspergillus fumigatus CM237; assay type: functional

Sequence of Lanosterol 14-alpha demethylase (P10613 whole entry): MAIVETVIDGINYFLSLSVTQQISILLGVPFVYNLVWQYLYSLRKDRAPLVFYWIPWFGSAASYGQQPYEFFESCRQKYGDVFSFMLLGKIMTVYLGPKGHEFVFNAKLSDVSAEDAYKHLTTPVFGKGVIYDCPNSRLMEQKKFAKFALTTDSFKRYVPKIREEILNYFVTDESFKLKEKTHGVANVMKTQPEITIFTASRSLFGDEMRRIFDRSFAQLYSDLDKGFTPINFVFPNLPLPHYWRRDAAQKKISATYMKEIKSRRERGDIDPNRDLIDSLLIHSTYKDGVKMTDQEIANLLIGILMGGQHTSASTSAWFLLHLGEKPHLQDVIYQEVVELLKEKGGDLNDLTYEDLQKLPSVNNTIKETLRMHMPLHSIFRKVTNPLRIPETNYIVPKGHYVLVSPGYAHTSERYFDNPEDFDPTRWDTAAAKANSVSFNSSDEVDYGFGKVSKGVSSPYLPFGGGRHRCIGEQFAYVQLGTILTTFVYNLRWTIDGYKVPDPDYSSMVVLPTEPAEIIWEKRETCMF

Row | SMILES | Kd [1] | Kd [2] | MIC (Aspergillus fumigatus [8]) | further results
1 | Clc1ccccc1C(c1ccccc1)(c1ccccc1)n1ccnc1 [CLOTRIMAZOLE] | 4790 nM | 103 nM | – | –
2 | OC(Cn1cncn1)(Cn1cncn1)c1ccc(F)cc1F [FLUCONAZOLE] | 11900 nM | – | – | MIC (Aspergillus fumigatus [3]; read-out: MIC): 20 µg/mL; MIC (Aspergillus fumigatus [4]; read-out: MIC): > 327 µg/mL; Kd [5]: 19000 nM; Kd [6]: 45 nM; MIC (Aspergillus fumigatus [7]; read-out: MIC): > 327 µg/mL; MIC (Aspergillus fumigatus [8]; read-out: MIC): 105 µg/mL
3 | CCC(C)n1ncn(-c2ccc(N3CCN(c4ccc(OCC5COC(Cn6cncn6)(c6ccc(Cl)cc6Cl)O5)cc4)CC3)cc2)c1=O (centres undefined) [ITRACONAZOLE] | 1010 nM | 31 nM | 0.71 µM | MIC (Aspergillus fumigatus [3]): 0.053 µM; MIC (Aspergillus fumigatus [4]): 0.85 µM; MIC (Aspergillus fumigatus [7]): 0.85 µM
4 | CC[C@@H]([C@H](C)O)n1ncn(-c2ccc(N3CCN(c4ccc(OC[C@@H]5CO[C@@](Cn6cncn6)(c6ccc(F)cc6F)C5)cc4)CC3)cc2)c1=O [POSACONAZOLE] | 2690 nM | 73 nM | 0.72 µM | –
5 | C[C@@H](c1ncncc1F)[C@](O)(Cn1cncn1)c1ccc(F)cc1F [VORICONAZOLE] | 3630 nM | 429 nM | 0.72 µM | Kd [9]: 423 nM; MIC (Aspergillus fumigatus [10]): 1.49 µM (≈ 0.52 µg/mL); MIC (Aspergillus fumigatus [11]): 0.34 µM (≈ 0.119 µg/mL)

— ChEMBL document CHEMBL1671727, “Expression, purification, and characterization of Aspergillus fumigatus sterol 14-alpha demethylase (CYP51) isoenzymes A and B” (Antimicrob Agents Chemother, 2010)
